Measurements taken from publication PMC2795045 (Chemico-biological interactions, 2010).
Where two headings read alike, the source gives them in different places.

Tests used:
[1] = test system: XLK-WG cells; experiment: CYP1A6/CYP1A7 mRNA induction in XLK-WG cells by quantitative RT-PCR; assay type: cell-based, Xenopus laevis
[2] = test system: CYP1A; experiment: CYP1A activity; assay type: cell-based, Xenopus laevis; details: Xenopus laevis
[3] = test system: XLK-WG cells; experiment: CYP1A activity; assay type: cell-based, Xenopus laevis; details: XLK-WG cells, at the concentration of maximum response
[4] = test system: CYP1A1; experiment: CYP1A1 mRNA induction in Hepa1c1c7 cells by quantitative RT-PCR; assay type: cell-based, mouse; details: mouse, EC50 for CYP1A1 mRNA induction, 3 hours exposure, qRT-PCR, ± SE
[5] = test system: Hepa1c1c7 cells; experiment: as above; assay type: cell-based, mouse; details: read-out: EC50 for CYP1A1 mRNA induction, 3 hours exposure, qRT-PCR, ± SE
[6] = test system: Hepa1c1c7 cells; experiment: CYP1A activity; assay type: cell-based, mouse; details: for maximum EROD activity in Hepa1c1c7 cells relative to XLK-WG cells / maximum EROD activity induced: 3 hour treatment; for maximum EROD activity induced: ± SE
[7] = test system: CYP1A6 (Xl.1692) mRNA; experiment: Affymetrix expression microarray of XLK-WG cells; assay type: cell-based, Xenopus laevis; details: Xenopus laevis
[8] = test system: CYP1A7 (Xl.1220) mRNA; experiment: Affymetrix expression microarray of XLK-WG cells; assay type: cell-based, Xenopus laevis; details: Xenopus laevis
[9] = test system: XLK-WG cells; experiment: Affymetrix expression microarray of XLK-WG cells; assay type: cell-based, Xenopus laevis; details: for Genes altered ≥ 2-fold: Induced / Genes altered ≥ 2-fold: Repressed / Genes altered (p ≤ 0.01): Induced / Genes altered (p ≤ 0.01): Repressed: 3 hours, number of genes; for Genes altered (p ≤ 0.01): Induced / Genes altered (p ≤ 0.01): Repressed: no two-fold cutoff; for fold induction at 0.1 µM: Xenopus laevis, 3 h
[10] = test system: CYP1A6 (Xl.1692) mRNA; experiment: qRT-PCR of selected altered transcripts in XLK-WG cells; assay type: cell-based, Xenopus laevis; details: Xenopus laevis
[11] = test system: CYP1A7 (Xl.1220) mRNA; experiment: as above; assay type: cell-based, Xenopus laevis; details: Xenopus laevis
[12] = test system: XLK-WG cells; experiment: as above; assay type: cell-based, Xenopus laevis; details: XLK-WG cells, relative to vehicle-treated control; for Xl.14954 (similar to voltage-gated potassium channel subunit MiRP4.1) fold induction, qRT-PCR: table row r10; for Xl.14954 fold induction, qRT-PCR: table row r16
[13] = test system: CYP1A; experiment: CYP1A activity; assay type: cell-based, mouse; details: mouse
[14] = test system: XLK-WG cells; experiment: Semi-quantitative RT-PCR of AHR pathway transcripts in XLK-WG cells; assay type: cell-based, Xenopus laevis; details: 100 nM TCDD, 24 hours
How it was run: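 XLK-WG cells were kept in the dark at 29 °C and 5% CO2 in RPMI-1640 with 20% FBS, then grown to near confluence. They were exposed for 24 h to 100 nM TCDD or DMSO vehicle (0.25% final). Total RNA was column-extracted, and RT-PCR covered CYP1A6, CYP1A7, AHR1α, AHR1β, ARNT1 and ARNT2. Cycling was 95 °C/1 min; 43 cycles of […], 50 °C/30 sec, 72 °C/60 sec; then 72 °C/7 min. A no-RT control was included.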

[15] = read-out: Hypothetical protein MCG81225 (similar to Zn-finger protein 410; Xl.16594) fold induction, Microarray

Structure (SMILES): O=Cc1c2[nH]c3ccccc3c2cc2[nH]c3ccccc3c12 [FICZ, 6-formylindolo[3,2-b]carbazole]
- CYP1A6/7 mRNA quantities after 3 hours exposure relative to 24 hours exposure [1]: up to 5 fold
- CYP1A7 mRNA induction after 3 hours relative to after 24 hours ([1]; highest dosage of FICZ): 5 fold
- EC50 ([2]; EC50 of induced CYP1A activity (EROD), XLK-WG cells, 3 hour exposure, ± SE): 560 ± 150 pM
- rise of induced CYP1A activity with 24 hours versus 3 hour exposure [3]: more than 20 fold
- EC50 [4]: ~60 pM
- EC50 [5]: 70 ± 20 pM
- maximum EROD activity in Hepa1c1c7 cells relative to XLK-WG cells [6]: ~ 20 fold
- EROD EC50 after 24 hours relative to EC50 after 3 hours ([6]; Hepa1c1c7 cells): ~ 50 fold
- maximum EROD activity induced ([6]; Hepa1c1c7 cells): 8.83 ± 2.72 pmol • mg protein^−1 • min^−1
- fold induction at 0.1 µM [7]: 2.1
- fold induction at 0.1 µM [8]: 16.1
- number of transcripts with altered expression in excess of TCDD ([9]; XLK-WG cells, 100 nM): 105
- Genes altered ≥ 2-fold: Induced ([9]; XLK-WG cells, 100 nM): 24
- Genes altered ≥ 2-fold: Repressed ([9]; XLK-WG cells, 100 nM): 2
- Genes altered (p ≤ 0.01): Induced ([9]; XLK-WG cells, 100 nM): 113
- Genes altered (p ≤ 0.01): Repressed ([9]; XLK-WG cells, 100 nM): 35
- fold induction at 0.1 µM [9, 15]: 1.3
- fold induction at 0.1 µM ([9]; read-out: KCNE5.1: voltage-gated potassium channel subunit MiRP4.1 (Xl.16370) fold induction, Microarray): 2
- fold induction at 0.1 µM ([9]; read-out: MGC52735:similar to gap-jct protein alpha-7 (Xl.3337) fold induction, Microarray): 5.2
- fold induction at 0.1 µM ([9]; read-out: MGC85390 (Xl.23887; similar to RAB 40B, RAS oncogene family) fold induction, Microarray): 2.1
- fold induction at 0.1 µM ([9]; read-out: Peripheral Myelin protein 22 (Xl.11939/Xl.14729) fold induction, Microarray): 2.2
- fold induction at 0.1 µM ([9]; read-out: SYNE 1 (Xl. 14119) fold induction, Microarray): 6.7
- fold induction at 0.1 µM ([9]; read-out: Xl.13754 (similar to C219-reactive peptide) fold induction, Microarray): 3.1
- fold induction at 0.1 µM ([9]; read-out: Xl.14584 (similar to gastrula-specific protein kinase) fold induction, Microarray): 2.9
- fold induction at 0.1 µM ([9]; read-out: Xl.14954 (similar to voltage-gated potassium channel subunit MiRP4.1) fold induction, Microarray): 3.1
- fold induction at 0.1 µM ([9]; read-out: Xl.14954 fold induction, Microarray): 2.1
- fold induction at 0.1 µM ([9]; read-out: Xl.25142 fold induction, Microarray): 2.1
- fold induction at 0.1 µM ([9]; read-out: Xl.7783 fold induction, Microarray): 5.9
- fold induction [10]: 455
- fold induction [11]: 412
- Hyaluronidase 2 (Xl.6247/Xl.16152) fold induction, qRT-PCR [12]: 2.7 fold
- Hypothetical protein MCG81225 (similar to Zn-finger protein 410; Xl.16594) fold induction, qRT-PCR [12]: 3.5 fold
- KCNE5.1: voltage-gated potassium channel subunit MiRP4.1 (Xl.16370) fold induction, qRT-PCR [12]: 1.6 fold
- MGC52735:similar to gap-jct protein alpha-7 (Xl.3337) fold induction, qRT-PCR [12]: 304 fold
- Peripheral Myelin protein 22 (Xl.11939/Xl.14729) fold induction, qRT-PCR [12]: 1.0 fold
- SYNE 1 (Xl. 14119) fold induction, qRT-PCR [12]: 106 fold
- Xl.13754 (similar to C219-reactive peptide) fold induction, qRT-PCR [12]: 4.6 fold
- Xl.14584 (similar to gastrula-specific protein kinase) fold induction, qRT-PCR [12]: 10.6 fold
- Xl.25142 fold induction, qRT-PCR [12]: 1.8 fold
- Xl.7783 fold induction, qRT-PCR [12]: 4.3 fold
- Xl.14954 (similar to voltage-gated potassium channel subunit MiRP4.1) fold induction, qRT-PCR [12]: 9.5 fold
- Xl.14954 fold induction, qRT-PCR [12]: 1.9 fold

Structure (SMILES): Clc1cc2c(cc1Cl)Oc1cc(Cl)c(Cl)cc1O2 [TCDD, 2,3,7,8-tetrachlorodibenzo-p-dioxin]
- EC50 at 3 h [2]: 10500 ± 3170 pM
- EC50 at 24 h [2]: ≥ 95000 pM
- rise of induced CYP1A activity with 24 hours versus 3 hour exposure [3]: more than 20 fold
- EC50 at 3 h [4]: ~60 pM
- EC50 [5]: 50 ± 20 pM
- EC50 at 3 h [13]: 30 ± 10 pM
- EC50 at 24 h [13]: 10 ± 2 pM
- maximum EROD activity in Hepa1c1c7 cells relative to XLK-WG cells [6]: ~ 40 fold
- maximum EROD activity induced ([6]; Hepa1c1c7 cells): 13.41 ± 4.61 pmol • mg protein^−1 • min^−1
- fold induction at 3 h, 0.1 µM [7]: 1.7
- fold induction at 3 h, 0.1 µM [8]: 6.7
- Genes altered ≥ 2-fold: Induced ([9]; XLK-WG cells, 100 nM): 3
- Genes altered ≥ 2-fold: Repressed ([9]; XLK-WG cells, 100 nM): 1
- Genes altered (p ≤ 0.01): Induced ([9]; XLK-WG cells, 100 nM): 31
- Genes altered (p ≤ 0.01): Repressed ([9]; XLK-WG cells, 100 nM): 12
- fold induction at 0.1 µM [9, 15]: 1.3
- fold induction at 3 h, 100 nM [10]: 427
- fold induction at 3 h, 100 nM [11]: 320
- Hyaluronidase 2 (Xl.6247/Xl.16152) fold induction, qRT-PCR [12]: 1.6 fold
- Hypothetical protein MCG81225 (similar to Zn-finger protein 410; Xl.16594) fold induction, qRT-PCR [12]: 3.2 fold
- KCNE5.1: voltage-gated potassium channel subunit MiRP4.1 (Xl.16370) fold induction, qRT-PCR [12]: 2.0 fold
- MGC52735:similar to gap-jct protein alpha-7 (Xl.3337) fold induction, qRT-PCR [12]: 69.1 fold
- MGC85390 (Xl.23887; similar to RAB 40B, RAS oncogene family) fold induction, qRT-PCR [12]: 2.0 fold
- Peripheral Myelin protein 22 (Xl.11939/Xl.14729) fold induction, qRT-PCR [12]: 1.1 fold
- SYNE 1 (Xl. 14119) fold induction, qRT-PCR [12]: 8.4 fold
- Xl.13754 (similar to C219-reactive peptide) fold induction, qRT-PCR [12]: 2.2 fold
- Xl.14584 (similar to gastrula-specific protein kinase) fold induction, qRT-PCR [12]: 10.1 fold
- Xl.25142 fold induction, qRT-PCR [12]: 0.9 fold
- Xl.7783 fold induction, qRT-PCR [12]: 2.0 fold
- Xl.14954 (similar to voltage-gated potassium channel subunit MiRP4.1) fold induction, qRT-PCR [12]: 6.6 fold
- Xl.14954 fold induction, qRT-PCR [12]: 3.0 fold
- CYP1A6 and CYP1A7 mRNA expression, semi-quantitative RT-PCR [14]: up regulation of CYP1A6 and CYP1A7 mRNAs
